Measured values published in PMC3564407 (The Febs Journal, 2012).
Square brackets hold non-standard residues; d marks the D form. Ends that are not written are not given here. Peptide text beside a SMILES is read from it. pGlu = O=C1CC[C@@H](C(=O)O)N1

Experiments:
[1] = target: T1, Drosophila melanogaster AnCE (Drosophila melanogaster, UniProt Q10714); conditions: ref [17]; cited from earlier work
T1 sequence (Q10714 18-615): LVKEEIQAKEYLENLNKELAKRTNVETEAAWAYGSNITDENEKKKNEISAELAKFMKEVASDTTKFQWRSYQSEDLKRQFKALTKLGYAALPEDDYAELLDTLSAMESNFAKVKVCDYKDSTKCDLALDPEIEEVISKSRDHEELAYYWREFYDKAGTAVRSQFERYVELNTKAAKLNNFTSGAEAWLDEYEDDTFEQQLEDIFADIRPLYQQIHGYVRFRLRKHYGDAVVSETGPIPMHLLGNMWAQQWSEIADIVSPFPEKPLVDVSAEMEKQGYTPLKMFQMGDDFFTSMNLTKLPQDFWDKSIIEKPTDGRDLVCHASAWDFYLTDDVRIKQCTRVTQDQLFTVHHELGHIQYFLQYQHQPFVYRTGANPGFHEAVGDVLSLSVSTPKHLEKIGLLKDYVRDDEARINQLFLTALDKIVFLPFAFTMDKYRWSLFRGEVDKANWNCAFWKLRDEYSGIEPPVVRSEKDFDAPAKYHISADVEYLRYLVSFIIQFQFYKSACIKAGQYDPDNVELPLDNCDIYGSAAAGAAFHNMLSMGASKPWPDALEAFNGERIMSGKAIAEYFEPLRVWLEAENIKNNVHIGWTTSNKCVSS

ACE N- and C-domains = conditions: mice; ref [7],[8]; cited from earlier work
ACE N-domain = conditions: ref [9],[10]; cited from earlier work
[2] = target: T1, Drosophila melanogaster AnCE; assay: Inhibition of Ang I to Ang II conversion by AnCE; type: biochemical; conditions: pH 7.5, read-out: % inhibition of the conversion of Ang I to Ang II
In short: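 Recombinant D. melanogaster AnCE expressed in P. pastoris and purified by hydrophobic interaction and size-exclusion chromatography; diluted to 250 ng·μL−1 in reaction buffer containing 0.1 mg·mL−1 BSA. Reaction buffer is 0.1 m Hepes pH 7.5, 10 μm ZnSO4, 0.15 m NaCl, with Ang I (100 μm final) as substrate. Ang I consumption was quantified by HPLC-UV at 214 nm without and with 100 μm (initial) Ang II.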

[3] = target: T1, Drosophila melanogaster AnCE; assay: Inhibition of AnCE with Abz-YRK; type: biochemical

RPPGFSPFR [BK, bradykinin]
cleavage by AnCE [1]: inactivates BK | cleavage efficiency by ACE domains (ACE N- and C-domains): cleaved with similar efficiency by both domains

DRVYIHPFHL [Ang I, angiotensin I]
cleavage by AnCE [1]: converts Ang I to Ang II | in vivo conversion to Ang II by ACE domain (ACE N- and C-domains): the C-domain is primarily responsible

N-acetyl Ser–Asp–Lys–Pro
degradation by ACE domain (ACE N-domain): the N-domain is solely responsible

CC[C@H](C)[C@H](NC(=O)[C@H](Cc1ccc(O)cc1)NC(=O)[C@@H](NC(=O)[C@H](CCCNC(=N)N)NC(=O)[C@@H](N)CC(=O)O)C(C)C)C(=O)N[C@@H](Cc1c[nH]cn1)C(=O)N1CCC[C@H]1C(=O)N[C@@H](Cc1ccccc1)C(=O)O [Ang II, angiotensin II]
inhibition at 100 µM [2]: 73%

CC[C@H](C)[C@H](NC(=O)[C@H](CCCCN)NC(=O)[C@@H]1CCCN1C(=O)[C@H](CCCNC(=N)N)NC(=O)[C@@H]1CCCN1C(=O)[C@@H]1CCCN1C(=O)[C@H](CC(C)C)NC(=O)CNC(=O)[C@@H]1CCC(=O)N1)C(=O)N1CCC[C@H]1C(=O)N1CCC[C@H]1C(=O)O [BPPb, bradykinin-potentiating peptide-b] ([pGlu]GLPPRPKIPP-OH)
Ki [3]: 107 µM
